Measured values taken from PubChem BioAssay.
Active and inactive are the calls of the source.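 How the source made its calls, unless noted: active means current rise at least 3 SD above the untreated control mean in each of two repeat wells; inactive means the rest.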

Tests used:
[1] = thallium flux activation in parental CHO cells, counter-screen for KCNQ1 potentiator project (AID 493006;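 active means duplicate-averaged activation above buffer control mean plus 5 SD of those controls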); conditions: parental CHO-K1 cells, FluxOR thallium flux, at 10 µM; hits give high values
Procedure, shortened: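 Assay system: Untransfected host CHO-K1 cells with FluxOR thallium dye | Probe or stimulus: Potassium/thallium depolarization pulse | Schedule: Overnight 37 °C plating, 90 min RT dye, 20 min compound | Detection: Kinetic thallium-flux fluorescence | Read-out: Max-minus-min fluorescence over baseline, percent of buffer-to-R-L3 span | Benchmarks: Low control buffer, high control R-L3 activator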

[2] = target: Potassium voltage-gated channel subfamily KQT member 1 (Homo sapiens) (UniProt P51787); test: KCNQ1 potassium channel potentiators, confirmation, FluxOR thallium flux, CHO cells, duplicates (AID 493007;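 active means potentiation averaged over duplicate wells exceeding buffer-only control mean by more than 3 SD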;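 on outcome: cells depolarized by a potassium plus thallium sulfate stimulus after compound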); conditions: KCNQ1 cell line, FluxOR thallium flux fluorescence, at 10 µM; hits give high values, % of reference activator effect, buffer zero
Procedure, shortened: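 Material: KCNQ1-expressing CHO cell line; Incubation: FluxOR dye loading 90 min, compound exposure 20 min, room temperature; Detection: FluxOR Tl+ flux fluorescence, 10 s baseline plus 110 s recording; Read-out: percent activation between buffer and R-L3 responses; Control set: buffer-only wells as 0% and R-L3 activator as 100%; Replication: duplicate wells per compound.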

[3] = target: Potassium voltage-gated channel subfamily KQT member 2 (Rattus norvegicus) (UniProt O88943); test: rat KCNQ2 channel potentiation, selectivity assay for KCNQ1 potentiator project, KCNQ2-CHO-K1 cells (AID 493009;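 active means mean duplicate potentiation above the buffer control mean plus 5 SD of buffer wells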;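 further: assay conditions were tuned for KCNQ1 rather than KCNQ2 modulators; signal is max minus min fluorescence divided by baseline after thallium stimulus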); conditions: FluxOR thallium flux fluorescence, at 10 µM; hits give high values, scaled: buffer 0, activator control 100
[4] = target: Potassium voltage-gated channel subfamily KQT member 1 (Homo sapiens) (UniProt P51787); test: KCNQ1 channel current potentiators, confirmation, orthogonal assay for KCNQ1 potentiator project, IonWorks patch clamp, KCNQ1-CHO cells (AID 493184); conditions: automated patch clamp current, at 10 µM; hits give high values
Procedure, shortened: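 assay system = KCNQ1-expressing CHO cells | medium = external bath solution at pH 7.4 | probe or stimulus = 2,000 ms depolarization, -90 to +40 mV | compound dosing = 10 µM final, single point | measured by = automated voltage clamp, amphotericin B perforated patch | measure = percent current increase versus pre-compound level | replication = duplicates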

Potassium voltage-gated channel subfamily KQT member 2 (Rattus norvegicus), sequence (O88943 whole entry, looked up): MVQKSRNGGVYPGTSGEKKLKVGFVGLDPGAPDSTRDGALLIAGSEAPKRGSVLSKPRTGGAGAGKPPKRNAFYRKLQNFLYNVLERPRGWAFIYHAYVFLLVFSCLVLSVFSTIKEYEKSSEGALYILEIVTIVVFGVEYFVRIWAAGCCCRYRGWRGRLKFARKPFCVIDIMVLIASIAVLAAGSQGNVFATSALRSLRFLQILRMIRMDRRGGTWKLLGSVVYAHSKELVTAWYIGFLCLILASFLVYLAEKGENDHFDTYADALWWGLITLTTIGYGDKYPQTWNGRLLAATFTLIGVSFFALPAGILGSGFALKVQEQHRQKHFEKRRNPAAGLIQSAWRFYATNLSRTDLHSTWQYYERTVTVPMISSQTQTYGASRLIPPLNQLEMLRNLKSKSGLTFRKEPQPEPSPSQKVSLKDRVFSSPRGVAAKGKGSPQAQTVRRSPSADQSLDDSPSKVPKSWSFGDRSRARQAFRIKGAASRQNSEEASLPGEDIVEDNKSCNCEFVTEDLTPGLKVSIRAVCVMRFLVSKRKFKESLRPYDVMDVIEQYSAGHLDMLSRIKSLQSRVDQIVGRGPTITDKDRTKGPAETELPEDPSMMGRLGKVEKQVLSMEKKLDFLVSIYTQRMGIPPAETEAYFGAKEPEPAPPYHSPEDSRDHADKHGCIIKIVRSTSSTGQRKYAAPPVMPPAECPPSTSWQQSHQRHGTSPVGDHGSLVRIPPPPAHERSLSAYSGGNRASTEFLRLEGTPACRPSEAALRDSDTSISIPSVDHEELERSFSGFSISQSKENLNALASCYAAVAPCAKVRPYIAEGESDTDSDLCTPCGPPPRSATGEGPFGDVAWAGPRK
Potassium voltage-gated channel subfamily KQT member 1 (Homo sapiens), sequence (P51787 whole entry, looked up): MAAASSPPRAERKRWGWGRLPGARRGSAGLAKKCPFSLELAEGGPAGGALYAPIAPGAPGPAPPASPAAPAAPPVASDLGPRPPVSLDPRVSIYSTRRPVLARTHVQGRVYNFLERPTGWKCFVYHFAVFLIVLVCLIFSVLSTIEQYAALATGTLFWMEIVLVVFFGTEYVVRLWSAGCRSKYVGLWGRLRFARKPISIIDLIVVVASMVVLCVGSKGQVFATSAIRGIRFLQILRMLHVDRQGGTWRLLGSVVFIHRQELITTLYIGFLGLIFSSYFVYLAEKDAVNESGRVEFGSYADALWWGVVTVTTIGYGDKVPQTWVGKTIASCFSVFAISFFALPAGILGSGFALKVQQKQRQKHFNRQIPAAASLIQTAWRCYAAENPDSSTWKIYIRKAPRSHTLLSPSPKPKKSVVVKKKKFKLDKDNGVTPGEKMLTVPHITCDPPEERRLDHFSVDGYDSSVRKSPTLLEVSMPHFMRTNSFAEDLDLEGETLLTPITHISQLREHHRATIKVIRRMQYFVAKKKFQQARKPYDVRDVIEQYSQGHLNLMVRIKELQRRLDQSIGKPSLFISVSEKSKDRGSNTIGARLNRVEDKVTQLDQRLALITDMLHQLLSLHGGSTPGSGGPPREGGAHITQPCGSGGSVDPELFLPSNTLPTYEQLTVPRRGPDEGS

Row | SMILES | activation [1] | potentiation [2] | potentiation [3] | outcome [4] | outcome [1] | outcome [2] | outcome [3]
1 | O=C(NC(=S)Nc1ccccc1Cl)c1csnn1 | 450% (active) | 174% (active) | 510% (active) | inactive | – | – | –
2 | COc1cc2c3nnc(-c4ccccc4)c-3cn(Cc3ccc(F)cc3)c2cc1OC | – | – | – | inactive | inactive | inactive | inactive
3 | CCN(C(=S)NC(=O)c1ccccc1Br)C1CCCCC1 | 358% (active) | 124% (active) | 370% (active) | inactive | – | – | –
4 | CN1C=CC=C/C1=C1\SC(=S)N(C2CCCCC2)C1=O | – | – | – | inactive | inactive | inactive | inactive
5 | Cc1[nH]n2c(=O)cc(C(C)(C)C)nc2c1-c1ccccc1 | 227% (active) | 33.5% (active) | 224% (active) | inactive | – | – | –
6 | CCN(Cc1cc2cc(OC)ccc2[nH]c1=O)C(=O)c1ccncc1 | – | – | – | inactive | inactive | inactive | inactive
7 | C/C(=C/CCC(C)[C@H]1CC[C@@]2(C)C3=C(CC[C@]12C)[C@@]1(C)CCC(=O)C(C)(C)[C@@H]1CC3)C(=O)O (stereo not given in full) | 829% (active) | 298% (active) | 680% (active) | inactive | – | – | –
8 | O=C(c1ccco1)N1CCN=C1SCc1ccc(F)cc1 | – | – | – | inactive | inactive | inactive | inactive
9 | CC(NC(=S)NC(=O)c1ccccc1Br)c1ccccc1 (stereo not given) | – | 84% (active) | 184% (active) | inactive | inactive | – | –
10 | O=C(NNC(=S)NC(=O)c1sc2ccccc2c1Cl)c1ccc(Cl)cc1 | 320% (active) | 168% (active) | 319% (active) | inactive | – | – | –
11 | COC(=O)C1C(=O)c2c([nH]c(C(=O)OCCSC)c2C)CC1C (stereo not given) | – | – | – | inactive | inactive | inactive | inactive
12 | O=C(NC(=S)N1CCCc2ccccc21)c1ccc([N+](=O)[O-])cc1 | 202% (active) | 82% (active) | 247% (active) | inactive | – | – | –
13 | CCOc1ccc(C(=O)C(CCC(CN(C)C)C(=O)c2ccc(OCC)cc2)CN(C)C)cc1 (stereo not given) | – | 34.5% (active) | 152% (active) | inactive | inactive | – | –
14 | O=S(=O)(/C=C/c1ccccc1)n1cnc2ccccc21 | – | – | – | inactive | inactive | inactive | inactive
15 | COc1ccc(NC(=O)C(=O)NNC(=O)c2cccs2)c(OC)c1 | 246% (active) | 37.5% (active) | 220% (active) | inactive | – | – | –
16 | CCOC(=O)c1c(CN2CCN(CCO)CC2)n(C)c2cc(Br)c(OC)cc12 | – | – | – | inactive | inactive | inactive | inactive
17 | CN(C)CCCC1(O)c2ccccc2C=Cc2ccccc21 | 139% (active) | 29% (active) | – | inactive | – | – | inactive
18 | CC1CCC(n2c(=S)[nH]c3ccccc3c2=O)CC1 (stereo not given) | 234% (active) | 70% (active) | 243% (active) | inactive | – | – | –
19 | O=C(NC(=S)Nc1ccccc1N1CCCC1)c1ccc([N+](=O)[O-])cc1 | 161% (active) | 100% (active) | 218% (active) | inactive | – | – | –
20 | CCc1ccc(C2c3[nH]c4ccccc4c3CCN2C(=O)CNC(N)=O)cc1 (stereo not given) | – | 31% (active) | 156% (active) | inactive | inactive | – | –
21 | CN(C)CC1CCCCC1OC(=O)/C=C/c1ccc(Cl)cc1Cl (stereo not given) | – | – | – | inactive | inactive | inactive | inactive
22 | CCn1c(=S)[nH]c2c(c1=O)C(C)(C)Cc1ccccc1-2 | 150% (active) | – | – | inactive | – | inactive | inactive
23 | CCCC(=O)n1nc(-c2ccccc2)nc1N | – | – | – | inactive | inactive | inactive | inactive
24 | O=c1c2ccccc2[nH]c(=S)n1CCc1ccccc1 | 159% (active) | – | – | inactive | – | inactive | inactive
25 | C=CCN(CC=C)C(=S)NC(=O)Cc1cccc2ccccc12 | 210% (active) | 68.5% (active) | 245% (active) | inactive | – | – | –
26 | CCCCn1c(SCC(N)=O)nc2ccc(N3CCOCC3)cc2c1=O | – | – | – | inactive | inactive | inactive | inactive
27 | CCCCOC(=O)c1ccc(NC(=S)NC(=O)c2c(Cl)cnn2C)cc1 | – | 77.5% (active) | 160% (active) | inactive | inactive | – | –
28 | O=C(NC(=S)N1CCN(C/C=C/c2ccccc2)CC1)c1ccc(F)cc1 | 190% (active) | 74% (active) | 260% (active) | inactive | – | – | –
29 | CC1CCc2c(sc(NS(=O)(=O)c3ccccc3)c2C(=O)OC(C)C)C1 (stereo not given) | 284% (active) | 156% (active) | 380% (active) | inactive | – | – | –
30 | CCc1cccc(C)c1NC(=O)c1ccc2nc(N3CCOCC3)sc2c1 | – | – | – | inactive | inactive | inactive | inactive
